One compound from ChEMBL document CHEMBL1138454, “Synthesis and SAR of tolylamine 5-HT6 antagonists” (Bioorg Med Chem Lett, 2009) can be followed below.

The source made the active and inactive calls. No cut-off for these calls is given here. Some results are limits rather than exact numbers.

The subject of series [1] is Rattus norvegicus. Kind of series: Reversal of natural forgetting activity in rat assessed as familiar object recognition at 3 mg/kg, ip after 24 hrs. Type of series: functional, organism-based. On the set-up: dose 3 mg/kg.
Series [2] concerns Rattus norvegicus. The series can be described thus: Reversal of natural forgetting activity in rat assessed as familiar object recognition at 10 mg/kg, ip after 24 hrs. Type of series: functional, organism-based. Details: dose 10 mg/kg.
Series [3] in a line: Bioavailability in rat. Type of series: ADME, organism-based. Particulars: in vivo.
Series [4] can be described thus: Clearance in rat. Type of series: ADME, organism-based. Particulars: in vivo.
A short description of series [5]: Volume of distribution at steady state in rat. To be noted: in vivo, read-out: Vdss. Type of series: ADME, organism-based.
Series [6] is described as follows: Half life in po dosed rat plasma. The class given is ADME, organism-based. A digest of the protocol:
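Rat pharmacokinetics; plasma half-life derived from the PO dosing arm.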

Series [7] is described as follows: Ratio of drug level in rat brain to plasma. To be noted: brain and plasma.
Series [8] addresses 5-hydroxytryptamine receptor 6 (Rattus norvegicus) (UniProt P31388). Kind of series: Agonist activity at rat recombinant 5HT6 receptor assessed as increase in 5-HT-stimulated cAMP level at 1 uM by ELISA. Type of series: functional. In outline:
(§1)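 cAMP accumulation measured by ELISA in cells expressing recombinant rat 5-HT6 receptor. Compound tested alone, without 5-HT, at 1, 3 and 10 µM to look for stimulation. 5-HT used as the stimulating reference.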
(Changes in cAMP serve as a functional read-out for many G protein-coupled receptors.)

For series [9] the target is unchanged. The series can be described thus: Agonist activity at rat recombinant 5HT6 receptor assessed as increase in 5-HT-stimulated cAMP level at 3 uM by ELISA. The class given is functional. In outline: as §1
Series [10] shares this target. Kind of series: Agonist activity at rat recombinant 5HT6 receptor assessed as increase in 5-HT-stimulated cAMP level at 10 uM by ELISA. Type of series: functional. In outline:
as §1

Series [11] has the same target. Kind of series: Antagonist activity at rat recombinant 5HT6 receptor assessed as inhibition of 5-HT-stimulated cAMP level by ELISA. Type of series: functional. In outline:
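Cells expressing recombinant rat 5-HT6 receptor were stimulated with 5-HT. Inhibition of the 5-HT-stimulated cAMP accumulation was read by ELISA and expressed as a Kb.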

The target of series [12] is T1, 5-hydroxytryptamine receptor 1A (Homo sapiens, UniProt P08908).
T1 sequence (P08908 whole entry): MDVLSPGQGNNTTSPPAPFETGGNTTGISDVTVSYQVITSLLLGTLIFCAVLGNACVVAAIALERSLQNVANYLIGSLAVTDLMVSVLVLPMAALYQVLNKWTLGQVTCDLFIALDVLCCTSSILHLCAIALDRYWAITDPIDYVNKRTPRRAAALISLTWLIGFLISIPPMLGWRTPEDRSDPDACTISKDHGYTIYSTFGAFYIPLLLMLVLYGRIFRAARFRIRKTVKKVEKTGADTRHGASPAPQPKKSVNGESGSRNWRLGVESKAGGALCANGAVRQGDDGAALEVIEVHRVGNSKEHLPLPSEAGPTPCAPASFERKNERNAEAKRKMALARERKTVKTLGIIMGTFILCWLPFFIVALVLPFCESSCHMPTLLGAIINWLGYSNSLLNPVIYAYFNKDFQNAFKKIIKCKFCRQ
The series can be described thus: Binding affinity to 5HT1A receptor.

Series [13] concerns the target 5-hydroxytryptamine receptor 2A (Homo sapiens, UniProt P28223). Kind of series: Binding affinity to 5HT2A receptor.
The target in series [14] is T2, 5-hydroxytryptamine receptor 2C (Homo sapiens, UniProt P28335).
T2 sequence (P28335 whole entry): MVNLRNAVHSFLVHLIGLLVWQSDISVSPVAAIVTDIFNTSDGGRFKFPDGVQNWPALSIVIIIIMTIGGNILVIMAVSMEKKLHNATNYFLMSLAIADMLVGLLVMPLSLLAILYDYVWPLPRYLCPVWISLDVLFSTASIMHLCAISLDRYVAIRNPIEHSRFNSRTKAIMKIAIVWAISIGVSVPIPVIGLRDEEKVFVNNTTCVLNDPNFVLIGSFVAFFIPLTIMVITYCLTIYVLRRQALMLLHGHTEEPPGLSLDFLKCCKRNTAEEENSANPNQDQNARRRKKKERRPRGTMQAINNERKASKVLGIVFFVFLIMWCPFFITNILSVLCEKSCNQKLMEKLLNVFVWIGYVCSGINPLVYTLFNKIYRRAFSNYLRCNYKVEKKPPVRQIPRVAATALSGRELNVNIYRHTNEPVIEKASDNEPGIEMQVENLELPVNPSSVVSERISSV
The series can be described thus: Binding affinity to 5HT2C receptor.

In series [15] the test system is Rattus norvegicus. Kind of series: Reversal of natural forgetting activity in rat assessed as novel object recognition at 3 mg/kg, ip after 24 hrs. Type of series: functional, organism-based. On the set-up: dose 3 mg/kg.
For series [16], the system named is Rattus norvegicus. Kind of series: Reversal of natural forgetting activity in rat assessed as novel object recognition at 10 mg/kg, ip after 24 hrs. The class given is functional, organism-based. Details: dose 10 mg/kg.

5-hydroxytryptamine receptor 6 (Rattus norvegicus), sequence (P31388 whole entry): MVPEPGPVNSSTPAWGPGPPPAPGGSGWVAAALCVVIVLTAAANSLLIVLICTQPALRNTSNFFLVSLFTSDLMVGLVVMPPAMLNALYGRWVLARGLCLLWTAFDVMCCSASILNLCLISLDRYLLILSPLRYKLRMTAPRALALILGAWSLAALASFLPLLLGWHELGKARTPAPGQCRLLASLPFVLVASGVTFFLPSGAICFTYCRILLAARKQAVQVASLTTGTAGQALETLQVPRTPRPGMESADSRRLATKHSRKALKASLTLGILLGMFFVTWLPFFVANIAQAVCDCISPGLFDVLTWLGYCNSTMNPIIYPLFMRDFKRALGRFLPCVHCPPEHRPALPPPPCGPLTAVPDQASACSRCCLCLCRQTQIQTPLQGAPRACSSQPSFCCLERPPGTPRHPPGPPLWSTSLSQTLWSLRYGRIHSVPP
5-hydroxytryptamine receptor 2A, sequence (P28223 whole entry): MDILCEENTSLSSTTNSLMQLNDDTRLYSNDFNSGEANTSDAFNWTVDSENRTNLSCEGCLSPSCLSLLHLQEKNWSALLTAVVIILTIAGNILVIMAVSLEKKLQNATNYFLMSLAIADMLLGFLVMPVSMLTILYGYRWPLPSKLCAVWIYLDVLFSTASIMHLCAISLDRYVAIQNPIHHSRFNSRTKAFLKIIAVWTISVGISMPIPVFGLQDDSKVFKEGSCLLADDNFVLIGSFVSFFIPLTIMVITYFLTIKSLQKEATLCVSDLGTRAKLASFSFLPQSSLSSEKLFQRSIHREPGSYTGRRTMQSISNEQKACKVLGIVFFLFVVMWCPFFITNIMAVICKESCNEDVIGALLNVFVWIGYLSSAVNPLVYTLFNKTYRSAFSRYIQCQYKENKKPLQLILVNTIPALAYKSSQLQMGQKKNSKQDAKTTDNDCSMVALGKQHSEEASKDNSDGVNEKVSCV

Turning to `Cc1c(O[C@@H](C)c2cccc(F)c2)cccc1C1CCNCC1`, the result in [1], in series [2], in series [15] and in [16] was Active. For the same compound, in series [3], the bioavailability stood at 90%. Moreover, the clearance in series [4] turned out to be 66 mL/min/kg. Further, the Vd in series [5] amounted to 12 L/kg. The compound also gave a half-life in [6] of 5.9 h. In series [7], the Kp came out at 23. Moreover, the outcome in series [8], in series [9] and in series [10] was inactive. Further, in series [11], the antagonist dissociation constant (Kb) is 153 nM. Further, the IC50 in series [12], in series [13] and in series [14] was > 1000 nM throughout.

As a reminder, the bioavailability is dose-corrected exposure relative to a reference, in per cent. Higher therefore signals good availability. What is called clearance is the rate of elimination divided by the concentration. Read a high clearance as efficient removal. The term half-life denotes how long it takes for the measured level to halve. The term Kp denotes tissue or fluid exposure divided by exposure in the circulation. As a reminder, the Kb is the equilibrium dissociation constant of an antagonist, usually derived from a functional assay. By IC50 is commonly meant the concentration that gives 50% inhibition.
